Experiments:
Conditions in all cases: in vivo
Liver [1] = assay: Biodistribution in male Sprague-Dawley rat liver at 5 mg/kg, po administered as single dose measured after 0.5 hrs; type: ADME, organism-based; set-up: dose 5 mg/kg, dosed compound name [14C]-apixaban, route oral
How it was run: (§1)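 [14C]apixaban (1.0 mg/mL, 20 μCi/mL) in 0.5% Tween 80 in Labrafil, given by oral gavage at 100 μCi/kg to male rats (225-252 g) fasted overnight through 4 h post-dose. One rat per time point. Carcasses frozen in hexane/dry ice and cut into 40 µm sagittal sections. QWBA read on phosphor plates against [14C]glucose standards, reported as µg eq/g. LLOQ 0.037 µg eq/g.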

Rattus norvegicus [2] = assay: Biodistribution in male Sprague-Dawley rat salivary gland at 5 mg/kg, po administered as single dose measured after 0.5 hrs; type: ADME, organism-based; set-up: dose 5 mg/kg, dosed compound name [14C]-apixaban, route oral
Thymus [3] = assay: Biodistribution in male Sprague-Dawley rat thymus at 5 mg/kg, po administered as single dose measured after 0.5 hrs; type: ADME, organism-based; set-up: dose 5 mg/kg, dosed compound name [14C]-apixaban, route oral; how it was run: as §1
Rattus norvegicus [4] = assay: Biodistribution in male Sprague-Dawley rat bone marrow at 5 mg/kg, po administered as single dose measured after 0.5 hrs; type: ADME, organism-based; set-up: dose 5 mg/kg, dosed compound name [14C]-apixaban, route oral
How it was run: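 Fasted male rats, 225-252 g, received [14C]apixaban by single oral gavage at 100 μCi/kg in 0.5% Tween 80/Labrafil. One rat was killed per time point and the carcass frozen. Tissue radioactivity was quantified by QWBA (40 µm sagittal sections, phosphor plate, [14C]glucose calibration) as µg eq apixaban/g, with LLOQ 0.037 μg eq/g.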

Spleen [5] = assay: Biodistribution in male Sprague-Dawley rat spleen at 5 mg/kg, po administered as single dose measured after 72 hrs; type: ADME, organism-based; set-up: dose 5 mg/kg, dosed compound name [14C]-apixaban, route oral
How it was run: (§2)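 Fasted male SD rats (225-252 g) each received one oral gavage dose of [14C]apixaban, 5 mg/kg (100 μCi/kg), in 0.5% Tween 80/Labrafil vehicle. One rat was killed per time point, from 0.5 to 168 h. Frozen carcasses were cut into 40 µm sagittal whole-body sections and read by QWBA phosphor imaging against [14C]glucose calibrants. Results are in µg apixaban eq/g; BLQ <0.037 µg eq/g.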

Adrenal gland [6] = assay: Biodistribution in female Sprague-Dawley rat adrenal gland at 5 mg/kg, po administered as single dose measured after 72 hrs; type: ADME, organism-based; set-up: dose 5 mg/kg, dosed compound name [14C]-apixaban, route oral
How it was run: (§3)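 Quantitative whole-body autoradiography was run after a single 5 mg/kg (100 μCi/kg) oral gavage to fasted female or pregnant SD rats, one rat per time point. Carcasses were frozen in hexane/dry ice, and 40 µm sagittal sections were dried at −20°C for at least 48 h. Sections were exposed to a phosphor plate alongside [14C]glucose standards (0.001–6.5 µCi/g). Results are µg eq/g, with LLOQ 0.037 µg eq/g.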

Rattus norvegicus [7] = assay: Biodistribution in female Sprague-Dawley rat pituitary gland at 5 mg/kg, po administered as single dose measured after 24 hrs; type: ADME, organism-based; set-up: dose 5 mg/kg, dosed compound name [14C]-apixaban, route oral; how it was run: as §3
Pancreas = assay: Biodistribution in female Sprague-Dawley rat pancreas at 5 mg/kg, po administered as single dose measured after 24 hrs; type: ADME, organism-based; set-up: dose 5 mg/kg, dosed compound name [14C]-apixaban, route oral; how it was run: as §3
Rattus norvegicus [8] = assay: Biodistribution in female Sprague-Dawley rat salivary gland at 5 mg/kg, po administered as single dose measured after 8 hrs; type: ADME, organism-based; set-up: dose 5 mg/kg, dosed compound name [14C]-apixaban, route oral
How it was run: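 [14C]apixaban (20 μCi/mL in dosing solution) in 0.5% Tween 80 in Labrafil given by oral gavage to fasted female rats, 206-213 g, at 100 μCi/kg. One rat per time point was euthanized and snap-frozen. Sagittal 40 µm whole-body sections were read by QWBA phosphor imaging against [14C]glucose standards. Results are in µg eq apixaban/g, with LLOQ 0.037 μg eq/g.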

Muscle tissue [9] = assay: Biodistribution in female Sprague-Dawley rat muscle at 5 mg/kg, po administered as single dose measured after 8 hrs; type: ADME, organism-based; set-up: dose 5 mg/kg, dosed compound name [14C]-apixaban, route oral
How it was run: (§4)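 [¹⁴C]Apixaban given by oral gavage at 5 mg/kg (100 μCi/kg) in 0.5% Tween 80 in Labrafil (1.0 mg/mL dosing solution) to rats fasted overnight through 4 h post-dose. One rat per time point; carcass frozen in hexane/dry ice. Quantitative whole-body autoradiography used 40 µm sagittal sections and a phosphor imaging plate calibrated with [¹⁴C]glucose standards (0.001–6.5 μCi/g). Read-out in µg eq apixaban/g; LLOQ 0.037 μg eq/g.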

Thymus [10] = assay: Biodistribution in female Sprague-Dawley rat thymus at 5 mg/kg, po administered as single dose measured after 0.5 hrs; type: ADME, organism-based; set-up: dose 5 mg/kg, dosed compound name [14C]-apixaban, route oral; how it was run: as §4
Muscle tissue [11] = assay: Biodistribution in male Sprague-Dawley rat muscle at 5 mg/kg, po administered as single dose measured after 24 hrs; type: ADME, organism-based; set-up: dose 5 mg/kg, dosed compound name [14C]-apixaban, route oral; how it was run: as §1
Spleen [12] = assay: Biodistribution in male Sprague-Dawley rat spleen at 5 mg/kg, po administered as single dose measured after 24 hrs; type: ADME, organism-based; set-up: dose 5 mg/kg, dosed compound name [14C]-apixaban, route oral; how it was run: as §2
Adrenal gland [13] = assay: Biodistribution in male Sprague-Dawley rat adrenal gland at 5 mg/kg, po administered as single dose measured after 4 hrs; type: ADME, organism-based; set-up: dose 5 mg/kg, dosed compound name [14C]-apixaban, route oral; how it was run: as §4
Rattus norvegicus [14] = assay: Biodistribution in fetal liver of pregnant Sprague-Dawley rat at 5 mg/kg, po administered as single dose measured after 8 hrs; type: ADME, organism-based; set-up: dose 5 mg/kg, dosed compound name [14C]-apixaban, route oral
How it was run: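 Pregnant SD rats received a single oral gavage of [14C]apixaban at 5 mg/kg (100 μCi/kg; 1.0 mg/mL, 20 μCi/mL in 0.5% Tween 80/Labrafil) after fasting, one dam per time point. Frozen carcasses were cut into 40 µm sagittal sections and read by phosphor-imaging QWBA against [14C]glucose standards. Fetal tissue radioactivity is reported as µg eq/g, with LLOQ 0.037 µg eq/g.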

[15] = Drug level in lactating Sprague-Dawley rat milk at 5 mg/kg, po administered as single dose after 6 hrs; type: ADME, organism-based; set-up: dose 5 mg/kg, dosed compound name [14C]-apixaban, route oral
Rattus norvegicus [16] = assay: Biodistribution in fetal blood of pregnant Sprague-Dawley rat at 5 mg/kg, po administered as single dose measured after 24 hrs; type: ADME, organism-based; set-up: dose 5 mg/kg, dosed compound name [14C]-apixaban, route oral; how it was run: as §3
Liver [17] = assay: Biodistribution in female Sprague-Dawley rat liver at 5 mg/kg, po administered as single dose measured after 72 hrs; type: ADME, organism-based; set-up: dose 5 mg/kg, dosed compound name [14C]-apixaban, route oral; how it was run: as §3
Rattus norvegicus [18] = assay: Biodistribution in female Sprague-Dawley rat salivary gland at 5 mg/kg, po administered as single dose measured after 72 hrs; type: ADME, organism-based; set-up: dose 5 mg/kg, dosed compound name [14C]-apixaban, route oral; how it was run: as §3
Harderian gland = assay: Biodistribution in female Sprague-Dawley rat harderian gland at 5 mg/kg, po administered as single dose measured after 4 hrs; type: ADME, organism-based; set-up: dose 5 mg/kg, dosed compound name [14C]-apixaban, route oral; how it was run: as §4
Spleen [19] = assay: Biodistribution in female Sprague-Dawley rat spleen at 5 mg/kg, po administered as single dose measured after 1 hr; type: ADME, organism-based; set-up: dose 5 mg/kg, dosed compound name [14C]-apixaban, route oral; how it was run: as §4
Adrenal gland [20] = assay: Biodistribution in pregnant Sprague-Dawley rat adrenal gland at 5 mg/kg, po administered as single dose measured after 4 hrs; type: ADME, organism-based; set-up: dose 5 mg/kg, dosed compound name [14C]-apixaban, route oral
How it was run: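 Fasted pregnant SD rats (n=6, 270-319 g) each received one oral gavage dose of [14C]apixaban, 5 mg/kg (100 μCi/kg), in 0.5% Tween 80/Labrafil. One rat was killed at each of 0.5, 1, 4, 8, 24 and 48 h. Carcasses were frozen in hexane/dry ice, cut into 40 µm sagittal sections, exposed to phosphor plates and quantified against [14C]glucose standards as µg eq/g. LLOQ was 0.037 µg eq/g.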

Rattus norvegicus [21] = assay: Biodistribution in pregnant Sprague-Dawley rat pituitary gland at 5 mg/kg, po administered as single dose measured after 4 hrs; type: ADME, organism-based; set-up: dose 5 mg/kg, dosed compound name [14C]-apixaban, route oral
Blood = assay: AUC (0 to t) in female Sprague-Dawley rat blood at 5 mg/kg, po administered as single dose; type: ADME, organism-based; set-up: dose 5 mg/kg, dosed compound name [14C]-apixaban, route oral
Heart = assay: Biodistribution in pregnant Sprague-Dawley rat heart at 5 mg/kg, po administered as single dose measured after 8 hrs; type: ADME, organism-based; set-up: dose 5 mg/kg, dosed compound name [14C]-apixaban, route oral
[22] = Drug excretion in Sprague-Dawley rat feces at 30 mg/kg, po administered as single dose after 0 to 168 hrs

`COc1ccc(-n2nc(C(N)=O)c3c2C(=O)N(c2ccc(N4CCCC[14C]4=O)cc2)CC3)cc1` gave a Radiolabel recovery (Liver [1]) of 0.81 ugequiv/g, a Radiolabel recovery (Rattus norvegicus [2]) of 0.3 ugequiv/g and a Radiolabel recovery (Thymus [3]) of 0.16 ugequiv/g. For the same compound, the Radiolabel recovery (Rattus norvegicus [4]) was 0.26 ugequiv/g, the Radiolabel recovery (Spleen [5]) was “Not detected assumed BLQ” and the Radiolabel recovery (Adrenal gland [6]) was “Not detected assumed BLQ”. For the same compound, the Radiolabel recovery (Rattus norvegicus [7]) was “Not detected assumed BLQ”, the Radiolabel recovery (Pancreas) was “Not detected assumed BLQ” and the Radiolabel recovery (Rattus norvegicus [8]) was 0.13 ugequiv/g. The Radiolabel recovery (Muscle tissue [9]) was 0.08 ugequiv/g, the Radiolabel recovery (Thymus [10]) was 0.2 ugequiv/g and the Radiolabel recovery (Muscle tissue [11]) was < 0.037 ugequiv/g. For the same compound, the Radiolabel recovery (Spleen [12]) was “Not detected assumed BLQ”, the Radiolabel recovery (Adrenal gland [13]) was 0.76 ugequiv/g and the Radiolabel recovery (Rattus norvegicus [14]) was 0.06 ugequiv/g. The Radiolabel recovery [15] was 8.92 µg/mL, the Radiolabel recovery (Rattus norvegicus [16]) was “Not detected assumed BLQ” and the Radiolabel recovery (Liver [17]) was “Not detected assumed BLQ”. The Radiolabel recovery (Rattus norvegicus [18]) was “Not detected assumed BLQ”, the Radiolabel recovery (Harderian gland) was 1.12 ugequiv/g and the Radiolabel recovery (Spleen [19]) was 0.35 ugequiv/g. It also gave a Radiolabel recovery (Adrenal gland [20]) of 2.3 ugequiv/g, a Radiolabel recovery (Rattus norvegicus [21]) of 0.75 ugequiv/g and an AUCt (Blood) of 3110 ngequiv.hr/g. The Radiolabel recovery (Heart) was 0.06 ugequiv/g and the Radiolabel recovery [22] was 74%.
